Two compounds from ChEMBL document CHEMBL3124922, “The antitumor agent PBT-1 directly targets HSP90 and hnRNP A2/B1 and inhibits lung adenocarcinoma growth and metastasis” (J Med Chem, 2014) can be followed below.

Data set [1] deals with CL1-5. Briefly: Binding affinity to HSP70 in human CL1-5 cell lysate after 1 hr by affinity chromatographic analysis. Type of data set: cell-free. The gist of the method:
(§1)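 CL1-5 lysate (10 mg protein; Tris pH 8.0 lysis buffer) held with or without 1 mM free ligand for 1 h, then loaded at 4 °C onto Sepharose 4B carrying the coupled ligand, with uncoupled beads as control. Washed with T buffer, eluted with 4 M urea/1 M NaCl; flow-through, wash and eluate probed by Western blot for HSP90, hnRNP A2/B1, HSP70 and β-actin.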

In data set [2] the target is T1, HSP90 and hnRNPA2/B1 (Homo sapiens, UniProt P08238+P22626). Briefly: Binding affinity to HSP90/hnRNPA2/B1 in human CL1-5 cell lysate after 1 hr by affinity chromatographic analysis. Type of data set: cell-free. The gist of the method:
as §1

Data set [3] deals with T1, HSP90 and hnRNPA2/B1. Briefly: Inhibition of HSP90/hnRNPA2/B1 in human CL1-5 cells. It counts as cell-based.
In data set [4] the target is T1, HSP90 and hnRNPA2/B1. Briefly: Inhibition of HSP90/hnRNPA2/B1 in human CL1-5 cells assessed as reduction of slug expression at >0.5 ug/ml after 24 hrs by Western blotting analysis. It counts as cell-based. On the technique in general: In western blotting, separated proteins are transferred to a membrane and probed.
For data set [5], the target named is T1, HSP90 and hnRNPA2/B1. Briefly: Inhibition of HSP90/hnRNPA2/B1 in human CL1-5 cells assessed as reduction of slug expression at 0.25 ug/ml up to 5 hrs by Western blotting analysis. It counts as cell-based. The gist of the method:
(§2)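 CL1-5 or CL152 cells exposed to a range of concentrations for 5 h; Slug (and E-cadherin) detected by Western blot with β-actin as loading control; representative of three experiments.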

The target in data set [6] is T1, HSP90 and hnRNPA2/B1. In words: Inhibition of HSP90/hnRNPA2/B1 in human CL1-5 cells assessed as reduction of slug expression at >0.5 ug/ml up to 5 hrs by Western blotting analysis. Type of data set: cell-based. The method in brief: as §2
The target of data set [7] is T1, HSP90 and hnRNPA2/B1. Briefly: Inhibition of HSP90/hnRNPA2/B1 in human CL1-5 cells assessed as reduction of slug expression at 0.5 ug/ml after 2 hrs by Western blotting analysis. It counts as cell-based. The method in brief:
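CL1-5 cells exposed to 0.5 μg/mL for 0.5, 1 or 2 h; Slug in cell extracts detected by Western blot with β-actin as loading control; representative of three experiments.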

Data set [8] has as its target T1, HSP90 and hnRNPA2/B1. Briefly: Inhibition of HSP90/hnRNPA2/B1 in human PC9 cells assessed as reduction of slug expression at 0.5 ug/ml after 5 hrs by Western blotting analysis. Type of data set: cell-based. As to conditions: PC-9.
Data set [9] deals with CL1-5. In words: Antimigratory activity against human CL1-5 cells assessed as reduction of cell migration at 0.25 ug/ml after 1 to 12 hrs by wound healing assay relative to control. It counts as functional, cell-based. The gist of the method: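 Cells grown to near-confluence in 6 cm dishes, monolayer scratched with a pipet tip, debris washed off with PBS; incubated at 37 °C and photographed at 0, 4, 8 and 12 h. Cells migrating into the cell-free zone counted. Triplicate samples, at least three independent experiments, mean ± SD.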

The target of data set [10] is T1, HSP90 and hnRNPA2/B1. Briefly: Inhibition of HSP90/hnRNPA2/B1 in human CL1-5 cells assessed as upregulation of E-cadherin expression after 0.5 to 2 hrs by Western blotting analysis. Type of data set: cell-based.
In data set [11] the target is T1, HSP90 and hnRNPA2/B1. Briefly: Inhibition of HSP90/hnRNPA2/B1 in human CL152 cells assessed as upregulation of E-cadherin expression after 5 hrs by Western blotting analysis. It counts as cell-based.
Data set [12] relates to CL1-5. In words: Antitumor activity against human CL1-5 cells xenografted in Balb/c nu/nu mouse assessed as subcutaneously implanted tumor growth inhibition at 10 mg/kg/day, ip administered 3 times per week measured 2 times per week for 28 days. It counts as functional, organism-based. The method in brief:
(§3)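 Six-week-old male BALB/c nu/nu mice (SPF) given 1 × 10^6 CL1-5 cells s.c. in the right flank; at 100 mm^3 tumor volume (5–8 days), six mice per group randomized to compound 10 mg/kg/day or vehicle i.p. three times weekly. Volume from calipers as 0.5W²L; tumor volume and body weight recorded twice weekly.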
For orientation: Xenograft models place foreign cells or tissue in a host animal.

Data set [13] concerns CL1-5. In words: Antiinvasive activity against human CL1-5 cells after 20 hrs by matrigel-coated transwell assay. It counts as functional, cell-based. The gist of the method:
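Transwell chambers (8 μm pores) coated with 5 μg/mL Matrigel; 2.5 × 10^4 cells seeded on top in medium with 10% NuSerum; after 20 h, cells reaching the lower side fixed in methanol, stained with 50 μg/mL propidium iodide and quantified by image analysis. Triplicate samples; mean ± SD of three independent experiments.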

For data set [14], the system named is CL1-5. Briefly: Antitumor activity against human CL1-5 cells xenografted in Balb/c nu/nu mouse assessed as orthotopic tumor growth inhibition at 10 mg/kg/day, ip administered 3 times per week measured 2 times per week for 28 days. Type of data set: functional, organism-based. The method in brief:
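CL1-5 cells inoculated into the pleural cavity of 6-week-old BALB/c nu/nu mice (n = 6 per group); i.p. dosing with compound or DMSO vehicle three times weekly from day 5. At 28 days mice killed by CO2, organs formalin-fixed; tumor volume in excised lungs and metastatic nodule counts taken, mean ± SD of six mice.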

Data set [15] addresses T1, HSP90 and hnRNPA2/B1. In words: Inhibition of HSP90/hnRNPA2/B1 in human CL152 cells assessed as reduction of slug expression at 0.5 ug/ml after 5 hrs by Western blotting analysis. Type of data set: cell-based. The method in brief: as §2
Data set [16] deals with CL1-5. Briefly: Reduction of filopodia formation in human CL1-5 cells at 0.1 to 0.75 ug/ml by immunofluorescence staining-based microscopic analysis. Type of data set: functional, cell-based.
In another data set the test system is Mus musculus. In words: Toxicity in Balb/c nu/nu mouse xenografted with human CL1-5 cells at 10 mg/kg, ip qd administered 3 times per week measured 2 times per week for 28 days. It counts as organism-based. Set-up: dose 10 mg/kg, route intraperitoneal. The note with it: in vivo, 672 h. The gist of the method:
as §3

Calls of active or inactive are those of the source. The calls are words filed in the database; no cut-off is given here.

T1 sequence (P08238 whole entry, looked up): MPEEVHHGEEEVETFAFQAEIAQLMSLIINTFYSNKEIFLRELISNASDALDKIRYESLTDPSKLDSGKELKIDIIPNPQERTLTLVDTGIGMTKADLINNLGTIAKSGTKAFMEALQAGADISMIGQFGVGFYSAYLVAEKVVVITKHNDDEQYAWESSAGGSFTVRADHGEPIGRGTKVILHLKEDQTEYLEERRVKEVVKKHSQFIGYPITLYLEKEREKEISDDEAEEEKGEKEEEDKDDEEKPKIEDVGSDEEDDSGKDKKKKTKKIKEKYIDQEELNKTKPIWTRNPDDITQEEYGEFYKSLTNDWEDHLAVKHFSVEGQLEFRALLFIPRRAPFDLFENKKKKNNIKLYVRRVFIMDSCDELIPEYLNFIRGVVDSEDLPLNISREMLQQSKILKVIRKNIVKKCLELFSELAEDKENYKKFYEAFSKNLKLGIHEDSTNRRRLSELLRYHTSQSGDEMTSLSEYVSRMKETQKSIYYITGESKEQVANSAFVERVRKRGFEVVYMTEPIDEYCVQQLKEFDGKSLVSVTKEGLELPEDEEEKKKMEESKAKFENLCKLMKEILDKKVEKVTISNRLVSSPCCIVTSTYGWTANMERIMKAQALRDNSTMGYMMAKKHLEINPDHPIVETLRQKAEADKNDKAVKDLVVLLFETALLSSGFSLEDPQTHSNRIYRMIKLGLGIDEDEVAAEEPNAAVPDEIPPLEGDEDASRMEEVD
T1 sequence (P22626 whole entry, looked up): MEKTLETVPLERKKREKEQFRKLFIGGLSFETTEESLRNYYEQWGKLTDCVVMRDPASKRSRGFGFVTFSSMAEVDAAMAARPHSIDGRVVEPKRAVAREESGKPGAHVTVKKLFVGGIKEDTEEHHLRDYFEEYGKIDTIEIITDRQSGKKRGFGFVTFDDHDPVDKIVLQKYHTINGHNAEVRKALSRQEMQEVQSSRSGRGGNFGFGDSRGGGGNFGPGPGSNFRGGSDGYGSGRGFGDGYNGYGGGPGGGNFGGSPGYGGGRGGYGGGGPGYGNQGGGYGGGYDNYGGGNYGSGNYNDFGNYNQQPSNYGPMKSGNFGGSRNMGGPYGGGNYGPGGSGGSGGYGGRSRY

Regarding `Cl.Cl.NCCOCCOCCOCCOc1ccc2c(CN3CCC(CO)CC3)cc3cc4c(cc3c2c1)OCO4`, in the data set with CL1-5 [1], the outcome was inactive. For the same compound, the result on HSP90 and hnRNPA2/B1 [2] was Active. The same compound displayed an IC50 at HSP90 and hnRNPA2/B1 [3] of 0.5 µg/mL. For the same compound, on HSP90 and hnRNPA2/B1 [4], the inhibition result was “Active”. Also, on HSP90 and hnRNPA2/B1 [5], the inhibition entry is “inactive”.
Regarding `COc1ccc2c(CN3CCC(CO)CC3)cc3cc4c(cc3c2c1)OCO4`, the inhibition result at HSP90 and hnRNPA2/B1 [6] is “Active”; on HSP90 and hnRNPA2/B1 [7], “Active”; on HSP90 and hnRNPA2/B1 [8] it was “Active”; at HSP90 and hnRNPA2/B1 [15], “Active”. In addition, the outcome in the data set with CL1-5 [9] and in the data set on CL1-5 [16] was Active. Also, the inhibition result is “Dose-dependent effect” at HSP90 and hnRNPA2/B1 [10]; “Dose-dependent effect” on HSP90 and hnRNPA2/B1 [11]. In addition, the TGI result with CL1-5 [12] and with CL1-5 [14] was “Active” in each case. Moreover, the values for the Activity entry with CL1-5 [13] and in the data set on Mus musculus were “Dose-dependent effect” and “Non-toxic”, respectively.

One may read the IC50 as the concentration at which inhibition is half-maximal. Lower therefore signals greater potency in that assay.
